Data: ChEMBL document CHEMBL1137537, “Novel oxotremorine-related heterocyclic derivatives: Synthesis and in vitro pharmacology at the muscarinic receptor subtypes” (Bioorg Med Chem, 2007)

Key:
[1] = target: T1, Muscarinic acetylcholine receptor M4 (Homo sapiens, UniProt P08173); experiment: Displacement of [3H]QNB from human muscarinic M4 receptor expressed in CHO cells; format: cell-based
T1 sequence (P08173 whole entry): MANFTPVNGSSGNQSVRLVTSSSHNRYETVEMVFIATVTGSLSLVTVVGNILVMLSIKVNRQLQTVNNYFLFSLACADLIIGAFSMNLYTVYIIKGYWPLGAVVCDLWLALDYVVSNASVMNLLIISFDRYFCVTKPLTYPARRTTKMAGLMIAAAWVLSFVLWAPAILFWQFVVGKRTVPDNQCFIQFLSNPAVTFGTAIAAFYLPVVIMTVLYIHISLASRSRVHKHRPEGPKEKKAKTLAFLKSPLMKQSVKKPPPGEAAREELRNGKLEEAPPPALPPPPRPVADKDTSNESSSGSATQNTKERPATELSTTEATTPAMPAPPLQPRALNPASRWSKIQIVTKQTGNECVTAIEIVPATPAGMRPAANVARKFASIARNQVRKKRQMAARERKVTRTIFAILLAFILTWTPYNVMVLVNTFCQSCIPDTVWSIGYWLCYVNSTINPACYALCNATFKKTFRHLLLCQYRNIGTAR
Outline: (§1)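 Membranes (10-50 µg protein) from stable CHO lines expressing human m2-m5, competed against 180 pM [3H]QNB in 50 mM Tris-HCl pH 7.4 with 1% DMSO; 120 min at 25 °C to equilibrium; nonspecific binding with 0.5 µM atropine; GF-C filtration, scintillation counting; IC50 by logistic fit, Ki via Cheng–Prusoff using saturation-derived KD (5–2500 pM [3H]QNB).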

[2] = target: T2, Muscarinic acetylcholine receptor M5 (Homo sapiens, UniProt P08912); experiment: Displacement of [3H]QNB from human muscarinic M5 receptor expressed in CHO cells; format: cell-based
T2 sequence (P08912 whole entry): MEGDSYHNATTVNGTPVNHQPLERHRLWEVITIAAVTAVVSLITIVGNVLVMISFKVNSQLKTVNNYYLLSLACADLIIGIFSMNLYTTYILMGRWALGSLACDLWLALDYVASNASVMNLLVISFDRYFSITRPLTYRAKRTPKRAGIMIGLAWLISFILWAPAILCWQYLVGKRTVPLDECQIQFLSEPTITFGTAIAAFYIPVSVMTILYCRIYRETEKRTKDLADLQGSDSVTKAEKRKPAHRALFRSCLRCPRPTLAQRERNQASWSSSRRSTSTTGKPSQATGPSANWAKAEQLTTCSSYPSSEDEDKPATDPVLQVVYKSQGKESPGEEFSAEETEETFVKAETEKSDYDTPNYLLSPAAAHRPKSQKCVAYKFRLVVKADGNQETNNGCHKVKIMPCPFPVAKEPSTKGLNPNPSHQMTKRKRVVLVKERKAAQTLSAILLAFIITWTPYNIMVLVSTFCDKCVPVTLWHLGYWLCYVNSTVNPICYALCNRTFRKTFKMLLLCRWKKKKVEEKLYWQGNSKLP

[3] = target: T3, Muscarinic acetylcholine receptor M2 (Homo sapiens, UniProt P08172); experiment: Displacement of [3H]QNB from human muscarinic M2 receptor expressed in CHO cells; format: cell-based; outline: as §1
T3 sequence (P08172 whole entry): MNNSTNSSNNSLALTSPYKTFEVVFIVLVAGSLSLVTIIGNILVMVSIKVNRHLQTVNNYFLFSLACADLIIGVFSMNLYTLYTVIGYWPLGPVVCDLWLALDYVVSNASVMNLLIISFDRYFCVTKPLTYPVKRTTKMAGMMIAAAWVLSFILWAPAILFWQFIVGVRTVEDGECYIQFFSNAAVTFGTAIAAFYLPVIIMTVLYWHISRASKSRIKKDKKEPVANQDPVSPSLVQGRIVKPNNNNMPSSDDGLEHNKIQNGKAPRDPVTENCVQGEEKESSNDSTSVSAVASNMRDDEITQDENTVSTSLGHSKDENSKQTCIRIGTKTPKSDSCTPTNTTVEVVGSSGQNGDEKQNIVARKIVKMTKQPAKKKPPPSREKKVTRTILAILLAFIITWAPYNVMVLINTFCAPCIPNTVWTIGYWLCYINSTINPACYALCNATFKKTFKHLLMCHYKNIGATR

[4] = target: T4, Muscarinic acetylcholine receptor M1 (Homo sapiens, UniProt P11229); experiment: biochemical; format: cell-based, CHO
T4 sequence (P11229 whole entry): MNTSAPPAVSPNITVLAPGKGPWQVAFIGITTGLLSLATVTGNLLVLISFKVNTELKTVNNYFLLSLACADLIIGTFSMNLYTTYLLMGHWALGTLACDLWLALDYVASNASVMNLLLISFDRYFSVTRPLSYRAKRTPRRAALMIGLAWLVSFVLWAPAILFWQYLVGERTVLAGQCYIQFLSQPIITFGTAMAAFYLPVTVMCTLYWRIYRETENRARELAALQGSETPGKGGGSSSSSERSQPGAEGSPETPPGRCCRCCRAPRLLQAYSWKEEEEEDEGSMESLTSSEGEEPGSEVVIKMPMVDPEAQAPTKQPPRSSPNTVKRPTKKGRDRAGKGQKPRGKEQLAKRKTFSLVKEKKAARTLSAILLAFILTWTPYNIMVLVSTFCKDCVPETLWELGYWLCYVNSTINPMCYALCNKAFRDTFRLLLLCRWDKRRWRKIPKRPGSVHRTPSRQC

[5] = target: Muscarinic acetylcholine receptor M3 (Homo sapiens, UniProt P20309); experiment: Displacement of [3H]QNB from human muscarinic M3 receptor expressed in CHO cells; format: cell-based
[6] = Binding affinity to muscarinic M2 receptor in electrically stimulated guinea-pig left atrium; format: tissue-based, Cavia porcellus, Cardiac atrium
Outline: (§2)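 Apparent affinity pKD: for full agonists by receptor inactivation with phenoxybenzamine (1-10 µM, 20-30 min); for partial agonists by McKay's method comparing curves with reference full agonist; mean of 6-8 experiments.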

Oryctolagus cuniculus = species: Oryctolagus cuniculus; experiment: Intrinsic activity at muscarinic M1 receptor in electrically stimulated New Zealand rabbit vas deferens relative to McN-A-343; format: tissue-based
Outline: (§3)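 Intrinsic activity as ratio of compound's maximal response to that of reference full agonist (McN-A-343 for vas deferens, bethanechol for atrium and ileum), from cumulative concentration–response curves; mean of 6-8 experiments.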

[7] = target: T5, Muscarinic acetylcholine receptor M3 (Cavia porcellus, UniProt Q8VH26); experiment: Agonist activity at muscarinic M3 receptor in guinea-pig ileum; format: functional, tissue-based
Outline: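 Guinea-pig ileal segments 2–3 cm, 1.0 g tension, 37 °C Krebs-Henseleit with carbogen, 45 min equilibration; isometric contractions to cumulative agonist concentrations; pEC50 by least-squares linear regression; mean of 6-8 experiments.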

[8] = Agonist activity at muscarinic M2 receptor in electrically stimulated guinea-pig left atrium; format: functional, tissue-based; conditions: Cavia porcellus, Cardiac atrium
Cavia porcellus = species: Cavia porcellus; experiment: Intrinsic activity at muscarinic M2 receptor in electrically stimulated guinea-pig left atrium relative to benthanechol; format: tissue-based; conditions: Cardiac atrium; outline: as §3
[9] = target: T5, Muscarinic acetylcholine receptor M3; experiment: Binding affinity to muscarinic M3 receptor in guinea-pig ileum; format: tissue-based; outline: as §2
[10] = target: Muscarinic acetylcholine receptor M3 (Cavia porcellus) (UniProt Q8VH26); experiment: Intrinsic activity at muscarinic M3 receptor in guinea-pig ileum relative to benthanechol; format: tissue-based; outline: as §3
[11] = Antagonist activity at muscarinic M1 receptor in electrically stimulated New Zealand rabbit vas deferens; format: functional, Oryctolagus cuniculus
Outline: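 Antagonist mode: after 30 min incubation with test compound (10 nM–100 µM), concentration–response curve to full agonist (bethanechol or McN-A-343) repeated; pKB as molar concentration giving twofold EC50 shift, Furchgott's method; mean of 6-8 experiments.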

[12] = Agonist activity at muscarinic M1 receptor in electrically stimulated New Zealand rabbit vas deferens; format: functional, tissue-based; conditions: Oryctolagus cuniculus
[13] = Binding affinity to muscarinic M1 receptor in electrically stimulated New Zealand rabbit vas deferens; format: tissue-based, Oryctolagus cuniculus; outline: as §2

Chain of Muscarinic acetylcholine receptor M3 (Homo sapiens, UniProt P20309) (P20309 whole entry): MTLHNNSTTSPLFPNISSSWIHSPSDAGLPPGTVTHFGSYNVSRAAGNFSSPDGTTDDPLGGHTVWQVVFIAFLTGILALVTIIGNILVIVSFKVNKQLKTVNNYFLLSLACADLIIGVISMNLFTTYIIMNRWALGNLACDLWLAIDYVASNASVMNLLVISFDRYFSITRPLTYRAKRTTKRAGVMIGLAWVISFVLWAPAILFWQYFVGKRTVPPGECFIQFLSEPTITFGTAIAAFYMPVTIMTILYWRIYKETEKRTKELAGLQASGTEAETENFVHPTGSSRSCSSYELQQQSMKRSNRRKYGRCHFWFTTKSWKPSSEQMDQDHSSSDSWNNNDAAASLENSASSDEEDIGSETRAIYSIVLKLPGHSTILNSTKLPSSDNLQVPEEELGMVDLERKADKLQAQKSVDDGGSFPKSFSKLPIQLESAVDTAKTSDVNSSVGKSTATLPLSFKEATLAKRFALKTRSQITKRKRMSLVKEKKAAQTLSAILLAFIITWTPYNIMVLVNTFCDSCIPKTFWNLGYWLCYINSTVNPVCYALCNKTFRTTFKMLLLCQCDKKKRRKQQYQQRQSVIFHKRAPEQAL
Chain of Muscarinic acetylcholine receptor M3 (Cavia porcellus) (Q8VH26 1-587): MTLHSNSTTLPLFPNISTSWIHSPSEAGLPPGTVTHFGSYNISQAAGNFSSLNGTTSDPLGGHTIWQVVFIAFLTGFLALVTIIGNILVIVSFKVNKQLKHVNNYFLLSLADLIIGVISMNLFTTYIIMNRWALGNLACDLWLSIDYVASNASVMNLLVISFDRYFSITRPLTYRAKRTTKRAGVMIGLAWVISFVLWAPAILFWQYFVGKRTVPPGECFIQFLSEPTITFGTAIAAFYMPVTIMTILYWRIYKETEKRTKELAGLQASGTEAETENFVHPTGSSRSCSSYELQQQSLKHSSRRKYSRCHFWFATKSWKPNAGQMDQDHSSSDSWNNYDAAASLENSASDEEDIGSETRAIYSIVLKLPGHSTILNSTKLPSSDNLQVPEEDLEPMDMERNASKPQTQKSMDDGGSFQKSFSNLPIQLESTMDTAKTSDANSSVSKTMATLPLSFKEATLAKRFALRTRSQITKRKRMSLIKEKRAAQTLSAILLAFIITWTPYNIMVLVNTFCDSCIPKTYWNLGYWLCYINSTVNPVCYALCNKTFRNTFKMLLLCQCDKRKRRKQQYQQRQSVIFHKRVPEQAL
T5 sequence (Q8VH26 whole entry): as the sequence (Q8VH26 1-587) above

Structure (SMILES)	Ki [1]	Ki [2]	Ki [3]	Ki [4]	Ki [5]	pKd [6]	Intrinsic activity (Oryctolagus cuniculus)	EC50 [7]	EC50 [8]	Intrinsic activity (Cavia porcellus)	Kd [9]	Intrinsic activity [10]	pKb [11]	EC50 [12]	pKd [13]
C[N+]1(CC#CCOC2=NOCC2)CCc2ccccc2C1 (stereo unspecified)	2.26 µM	5.66 µM	0.474 µM	6.96 µM	0.887 µM	–	–	–	–	–	–	–	–	–	–
Cc1cc(OCC#CC[N+]2(C)CCCC2)no1.[I-]	5.93 µM	7.51 µM	2.04 µM	7.68 µM	7.39 µM	6.72	0	0.55 µM	0.251 µM	1	1.66 µM	0.9	6.01	–	–
C[N+]1(CC#CCN2OCCC2=O)CCCCC1	–	> 10 µM	> 10 µM	–	–	–	–	–	–	–	–	–	–	–	–
C(#CCOc1ccon1)CO/N=C1\CN2CCC1CC2.O=C(O)/C=C/C(=O)O	–	–	–	–	–	5.97	0	1.02 µM	3.09 µM	0.7	3.63 µM	0.9	5.85	–	–
C[N+]1(CC#CCN2OCCC2=O)CCc2ccccc21 (stereo unspecified)	–	> 10 µM	> 10 µM	–	–	–	–	–	–	–	–	–	–	–	–
O=C1CCON1CC#CCN1CCCC1	0.222 µM	0.51 µM	0.07 µM	0.905 µM	0.392 µM	–	–	–	–	–	–	–	–	–	–
Cc1cc(OCC#CCN(C)C)no1.O=C(O)/C=C/C(=O)O	1.1 µM	> 10 µM	3.8 µM	> 10 µM	> 10 µM	3.56	0.6	0.794 µM	0.513 µM	1	39.8 µM	1.1	–	3.47 µM	5.45
C[N+](C)(C)CC#CCOC(=O)Nc1cccc(Cl)c1.[Cl-]	–	–	–	–	–	–	1	–	–	–	–	–	–	0.398 µM	7.2
Cc1cc(OCC#CC[N+](C)(C)C)no1.[I-]	0.682 µM	6.31 µM	0.05 µM	> 10 µM	3.99 µM	7.03	0.9	0.00724 µM	0.00661 µM	1	0.676 µM	1	–	0.0398 µM	6.97
CC(C[N+](C)(C)C)OC(N)=O (stereo unspecified) [BETHANECHOL]	–	–	–	–	–	5.37	–	0.427 µM	0.646 µM	1	12.6 µM	1	–	–	–
C[N+]12CCC(CC1)/C(=N/OCC#CCOc1ccon1)C2.[I-]	–	> 10 µM	> 10 µM	–	–	–	0.9	3.55 µM	> 100 µM	–	9.33 µM	0.7	–	4.27 µM	3.82
C(#CCN1CCc2ccccc2C1)COC1=NOCC1	–	> 10 µM	> 10 µM	–	–	–	–	–	–	–	–	–	–	–	–
C(#CCN1CCCCC1)COC1=NOCC1.O=C(O)C(=O)O	6.04 µM	5.14 µM	0.876 µM	4.55 µM	3.92 µM	6.22	0	1.78 µM	1.1 µM	0.6	21.9 µM	1	5.91	–	–
C[N+]1(CC#CCN2OCCC2=O)CCc2ccccc2C1 (stereo unspecified)	–	> 10 µM	> 10 µM	–	–	–	–	–	–	–	–	–	–	–	–
C(#CCN1CCc2ccccc21)COC1=NOCC1	–	> 10 µM	> 10 µM	–	–	–	–	–	–	–	–	–	–	–	–
C[N+]1(CC#CCOC2=NOCC2)CCc2ccccc21 (stereo unspecified)	> 10 µM	> 10 µM	4.1 µM	> 10 µM	5.54 µM	–	–	–	–	–	–	–	–	–	–
O=C1CCON1CC#CCN1CCc2ccccc2C1	–	> 10 µM	> 10 µM	–	–	–	–	–	–	–	–	–	–	–	–
O=C1CCON1CC#CCN1C2CCCC1CC2	–	> 10 µM	> 10 µM	–	–	–	–	–	–	–	–	–	–	–	–
CN(C)CC#CCOc1cc(-c2ccccc2)on1	–	> 10 µM	> 10 µM	–	–	–	–	–	–	–	–	–	–	–	–
